Experimental data reported in publication PMC8526403 (ACS chemical biology, 2021).
Entries after “also recorded” stand apart in the source; their conditions may differ.

Assays:
HMGB1 = molecular target: T1, HMGB1 (Mus musculus, UniProt P63158); test: Binding of biotinylated oligosaccharides to HMGB1; details: biotinylated oligosaccharide, mouse liver lysate; for fold increase in binding to HMGB-1 compared to negative control NS6S 8-mer: Western band intensity
T1 sequence (P63158 1-215): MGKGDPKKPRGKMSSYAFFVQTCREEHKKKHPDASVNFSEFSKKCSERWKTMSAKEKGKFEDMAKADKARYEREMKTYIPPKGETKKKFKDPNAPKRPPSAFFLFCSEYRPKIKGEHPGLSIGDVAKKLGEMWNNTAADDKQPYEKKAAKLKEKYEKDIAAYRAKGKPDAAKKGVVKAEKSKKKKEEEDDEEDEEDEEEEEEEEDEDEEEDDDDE
How it was run: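 Biotinylated oligosaccharides (~20 nmol) were mixed with fresh mouse liver lysate containing HMGB1 in 20 mM HEPES, pH 7.2, 100 mM NaCl, 1% BSA. Incubation was overnight at 4 °C. Complexes were captured on streptavidin agarose and washed 5× in 20 mM HEPES/250 mM NaCl, pH 7.2. They were eluted in LDS buffer and blotted with rabbit monoclonal anti-HMGB1 plus HRP secondary. Bands were quantified densitometrically.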

human FXa = human FXa (Homo sapiens, UniProt P01008); test: Anti-FXa activity; type: biochemical; details: for fold increase of anti-FXa IC50 compared to HSoligo 9: ratio of IC50 values; for anti-FXa IC50: with antithrombin, 0–5000 ng/mL
How it was run: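 Human FXa at 50 U/mL in PBS. Test compound dissolved in PBS at 0–5000 ng/mL, preincubated with antithrombin (35 μg/mL) for 2 min at 37 °C. FXa added for 4 min at 37 °C, then diluted S-2765 (1 mg mL−1). A405 read continuously for 5 min. Maximum slope divided by control maximum slope gives % FXa activity.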

factor IIa (FIIa) = factor IIa (FIIa) (Homo sapiens, UniProt P01008); test: Anti-FIIa activity; type: biochemical
3-OST-4 [1] = molecular target: T2, 3-OST-4 (Homo sapiens, UniProt Q9Y661); test: Reactivity of 12-mers and HS to 3-OST-4 modification; type: biochemical; details: 12-mer substrates compared to HS polysaccharide
T2 sequence (Q9Y661 163-456): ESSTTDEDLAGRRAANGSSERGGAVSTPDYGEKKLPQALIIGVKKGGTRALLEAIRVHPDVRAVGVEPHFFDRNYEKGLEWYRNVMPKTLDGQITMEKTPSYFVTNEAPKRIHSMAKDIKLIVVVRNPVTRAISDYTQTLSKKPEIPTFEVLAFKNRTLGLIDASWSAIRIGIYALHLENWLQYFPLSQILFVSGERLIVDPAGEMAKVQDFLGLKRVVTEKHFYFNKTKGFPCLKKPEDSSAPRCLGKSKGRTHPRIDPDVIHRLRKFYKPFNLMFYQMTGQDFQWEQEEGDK
How it was run: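 Each 12-mer (10 μg) was incubated with 3-OST-4 (5 μL of 0.8 mg mL−1 stock) in 100 μL of 50 mM Tris-HCl, pH 7.5. The reaction contained [35S]PAPS (5 μM, 1.2 × 10^5 cpm) and ran 1 h at 37 °C. Product was recovered on DEAE and 35S counted as cpm. A no-substrate reaction served as background.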

3-OST-4 [2] = molecular target: T2, 3-OST-4; test: 3-OST-4 modification of oligosaccharide substrates, anion exchange HPLC analysis; type: biochemical; details: for sulfation by 3-OST-4 (in words): HPLC analysis of substrate with or without 3-OST-4 modification
How it was run: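 Recombinant human 3-OST-4 (E163–K456) was expressed in Sf9 insect cells and purified on heparin then Ni-Sepharose. Oligosaccharide substrates were incubated overnight at 37 °C with PAPS and 3-OST-4 (0.8 mg mL−1 stock) in 50 mM Tris, pH 7.2, with 2 mM CaCl2. For the 8-mer substrate C, 2 mM MnCl2 was also present. Conversion was followed by anion exchange HPLC.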

[3] = tested on: acetaminophen overdosed mice; details: acetaminophen overdose model; cited from earlier work
tau protein = tau protein (Homo sapiens, UniProt P10636); test: Binding of biotinylated oligosaccharides to Cy5-labeled tau; details: biotinylated oligosaccharide
How it was run: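 Biotinylated oligosaccharides (~10 nmol) were incubated overnight at 4 °C with Cy5-labeled tau (5 μg) in 20 mM HEPES, pH 7.2, 100 mM NaCl, 1% BSA. Complexes were captured on streptavidin agarose and washed 3× in HEPES/250 mM NaCl, then 2× in PBS. Tau was released with heparin lyases II (14 μg) and III (20 μg) over 4 h at RT. Released tau was resolved on 4–12% Bis-Tris gels, read by fluorescence scanning and quantified.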

[4] = tested on: acetaminophen overdosed mice; test: Hepatoprotection in acetaminophen overdosed mice; type: in vivo, mouse

tau protein, sequence (P10636 1-441 isoform P10636-8): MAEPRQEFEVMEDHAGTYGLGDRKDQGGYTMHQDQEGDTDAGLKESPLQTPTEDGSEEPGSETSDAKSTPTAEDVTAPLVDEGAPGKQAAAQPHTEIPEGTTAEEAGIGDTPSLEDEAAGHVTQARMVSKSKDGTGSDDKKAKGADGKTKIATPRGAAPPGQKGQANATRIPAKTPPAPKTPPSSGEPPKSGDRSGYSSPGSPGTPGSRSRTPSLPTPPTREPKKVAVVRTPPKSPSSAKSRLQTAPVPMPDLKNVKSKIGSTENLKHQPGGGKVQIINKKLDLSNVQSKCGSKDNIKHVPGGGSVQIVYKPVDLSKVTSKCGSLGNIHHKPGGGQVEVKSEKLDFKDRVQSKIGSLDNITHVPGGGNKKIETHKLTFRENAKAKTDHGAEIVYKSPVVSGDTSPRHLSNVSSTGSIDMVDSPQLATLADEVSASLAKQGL
human FXa, sequence (P01008 33-464): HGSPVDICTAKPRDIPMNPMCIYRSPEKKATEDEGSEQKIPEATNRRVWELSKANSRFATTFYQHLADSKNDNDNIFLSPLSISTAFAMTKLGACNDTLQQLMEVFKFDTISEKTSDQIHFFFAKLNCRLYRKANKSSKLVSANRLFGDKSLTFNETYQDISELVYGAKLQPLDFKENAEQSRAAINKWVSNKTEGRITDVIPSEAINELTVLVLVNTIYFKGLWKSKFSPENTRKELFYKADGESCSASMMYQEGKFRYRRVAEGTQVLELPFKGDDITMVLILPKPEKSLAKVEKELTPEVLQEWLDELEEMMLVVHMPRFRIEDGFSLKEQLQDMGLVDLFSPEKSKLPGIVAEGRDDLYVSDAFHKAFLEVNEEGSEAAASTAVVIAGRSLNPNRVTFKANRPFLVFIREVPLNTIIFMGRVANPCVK
factor IIa (FIIa), sequence (P01008 33-464): as above

Substance	anti-FXa IC50 (human FXa)	anti-IIa IC50 (factor IIa (FIIa))	reactivity toward 3-OST-4 modification (in words) (3-OST-4 [1])	other results
GlcNS6S-GlcA-GlcNS6S-GlcA2S-GlcNS3S6S-GlcA-pNP [HSoligo 4]	0.3114 µg/mL	no inhibition		fold increase in binding to HMGB-1 compared to negative control NS6S 8-mer (HMGB1): 6 fold; fold increase of anti-FXa IC50 compared to HSoligo 9 (human FXa): 6.9 fold
GlcNS6S-GlcA-GlcNS6S-GlcA2S-GlcNS3S6S-IdoA2S-GlcNS-GlcA-pNP [HSoligo 9]	0.0225 µg/mL	no inhibition		
GlcNS-GlcA-(GlcNS-IdoA2S)4-GlcNSGlcA-pNP [12-mer NS2S]			preferably sulfates	
GlcNS6S-GlcA-GlcNS6S-GlcA2S-GlcNS3S6S-GlcA2S-pNP [HSoligo 5]	0.1544 µg/mL	no inhibition		
GlcNS6S-GlcA-(GlcNS6S-IdoA2S)4-GlcNS6S-GlcA-pNP [12-mer NS2S6S]			not substrates	
GlcNS-GlcA-GlcNS-GlcA2S-GlcNS3S-IdoA2S-GlcNS-GlcA-pNP [HSoligo 8]	no inhibition	no inhibition		
GlcNS-GlcA-GlcNS-GlcA2S-GlcNS-GlcA2S-pNP [6-mer substrate E]				sulfation by 3-OST-4 (in words) (3-OST-4 [2]): highly reactive
GlcNS-GlcA-GlcNS-GlcA-GlcNS-IdoA2S-GlcNS-GlcA-pNP [8-mer substrate B]				sulfation by 3-OST-4 (in words) (3-OST-4 [2]): failed to sulfate
GlcNS6S-(GlcA-GlcNS6S)5-GlcA-pNP [12-mer NS6S]			not substrates	
GlcNS-GlcA-GlcNS-GlcA2S-GlcNS-GlcA-pNP [6-mer substrate D]				sulfation by 3-OST-4 (in words) (3-OST-4 [2]): nearly quantitatively converted
GlcNS6S-GlcA-GlcNS3S6S-IdoA2S-GlcNS6S-IdoA2S-GlcNS6S-IdoA2S-GlcNS6S-IdoA2S-GlcNS6S-IdoA2S-GlcNS6S-IdoA2S-GlcNS6S-IdoA2S-GlcNS6S-GlcA-Biotin [18-mer AXa]				hepatoprotection effect [3]: does not display the hepatoprotection effect
GlcNS6S-GlcA-GlcNS6S-GlcA2S-GlcNS3S6S-GlcA2S-GlcNS3S6S-GlcA2S-pNP [HSoligo 7]	0.0795 µg/mL	lacks anti-FIIa activity; also recorded: no inhibition		extent of binding to HMGB1 relative to positive control 18-mer AXa (in words) (HMGB1): comparable to that of 18-mer AXa; fold increase in binding to HMGB-1 compared to negative control NS6S 8-mer (HMGB1): 15 fold; binding to tau, fold higher than 8-mer NS6S (tau protein): 2 fold; binding to tau, fold higher than HSoligo 4 (tau protein): 4 fold; level of binding to tau relative to 18-mer AXa (in words) (tau protein): comparable to 18-mer AXa; fold increase of anti-FXa IC50 compared to HSoligo 9 (human FXa): 3.5 fold; hepatoprotection: plasma level of alanine aminotransferase (ALT) [4]: did not find a decrease
GlcNAc-(GlcA-GlcNAc)5-GlcA-pNP [12-mer NAc]			not substrates	
GlcNS-(GlcA-GlcNS)5-GlcA-pNP [12-mer NS]			Lower reactivity	
GlcNS-GlcA-GlcNS-IdoA2S-GlcNS-IdoA2S-GlcNS-GlcA-pNP [8-mer substrate C]				substrate converted to 3-O-sulfated product after 3-OST-4 modification (3-OST-4 [2]; HPLC, conversion to HSoligo 1): about 71%
